Here are results for seven compounds from ChEMBL document CHEMBL1125370, “Cardiotonic agents. Synthesis and cardiovascular properties of novel 2-arylbenzimidazoles and azabenzimidazoles” (J Med Chem, 1992).

Activity calls are given as the source filed them. The calls are words filed in the database; no cut-off is given here.

The test system of assay [1] is Canis familiaris. The assay is described as follows: In vivo hypotension in anesthetized dog, expressed as the dose of the drug producing a 25% decrease in diastolic arterial pressure (DAP) from control value. The conditions noted are these: Canis lupus familiaris, Artery. It counts as functional.
The subject of assay [2] is Canis familiaris. Description: In vivo contractility in anesthetized dog expressed as dose which produced a 50% increase in dP/dt max from the control value. It counts as functional, Canis lupus familiaris.
The species entered for assay [3] is Cavia porcellus. Description: The compound was tested in vitro for inotropic activity in isolated left atria from guinea pig;No effect at a maximal concentration of 50 uM,. It counts as functional. In outline: (§1)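 Isolated left atria preparation. Tension max is the maximal increase in developed tension. […] EC50 was not calculated when tension max was below 250 mg. Bracketed values give the maximal concentration used, and no effect was recorded up to that concentration. Values are means ± SEM.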

For assay [4], the species on record is Cavia porcellus. Description: The compound was tested in vitro for inotropic activity expressed as the maximal increase in developed tension. in isolated left atria from guinea pig;No effect at a maximal concentration of 50 uM. It counts as functional. The gist of the method: (§2)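 Isolated left atria preparation. Tension max is the maximal increase in developed tension. Bracketed values give the maximal concentration used, and no effect was recorded up to that concentration. Values are means ± SEM.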

Assay [5] deals with Canis familiaris. The assay is described as follows: In vivo contractility in conscious dog expressed as dose which produced a 50% increase in dP/dt max from the control value;No effect up to 1 mg/kg. It counts as functional, organism-based. More on the design: dose 1 mg/kg. The conditions noted are these: Canis lupus familiaris. The gist of the method:
(§3)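 Male beagles (12–15 kg) carried a Königsberg transducer implanted in the left ventricle to record dP/dt max and arterial pressure. Drug or placebo was given by gastric tube as a 1% gum arabic suspension. Effects were followed for 5 h.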

The test system of assay [6] is Canis familiaris. The assay is described as follows: In vivo hypotension in anesthetized dog expressed as the dose of the drug producing a 25% decrease in DAP from control valueNo effect at a maximal concentration of 50 uM. It counts as functional. The following applies: Canis lupus familiaris.
In assay [7] the test system is Canis familiaris. The assay is described as follows: In vivo contractility in anesthetized dog expressed as dose which produced a 50% increase in dP/dt max from the control value. It counts as functional. The following applies: Canis lupus familiaris.
Assay [8] is filed under the species Cavia porcellus. The assay is described as follows: In vitro inotropic activity in isolated left atria from guinea pig. It counts as functional. In outline: as §2
The species named for assay [9] is Cavia porcellus. Description: In vitro inotropic activity expressed as the maximal increase in developed tension in isolated left atria from guinea pig. It counts as functional. In outline:
as §2

The species entered for assay [10] is Cavia porcellus. The assay is described as follows: The compound was tested in vitro for chronotropic activity in isolated right atria from guinea pig;No effect at a maximal concentration of 50 uM. It counts as functional. The gist of the method: (§4)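 Isolated right atria, chronotropic read-out. Rate max is the maximal increase in rate, in beat/min. It comes from three to six experiments and was not calculated when rate max was below 30 beat/min. Bracketed values give the maximal concentration used. Means ± SEM.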

Assay [11] is filed under the species Cavia porcellus. Description: The compound was tested in vitro for inotropic activity in isolated left atria from guinea pig. No effect at a maximal concentration of 20 uM,. It counts as functional. The gist of the method:
as §1

For assay [12], the species on record is Cavia porcellus. Description: The compound was tested in vitro for inotropic activity expressed as the maximal increase in developed tension. in isolated left atria from guinea pig,No effect at a maximal concentration of 20 uM. It counts as functional. The gist of the method: as §1
Assay [13] deals with Canis familiaris. The assay is described as follows: In vivo contractility in conscious dog expressed as dose which produced a 50% increase in dP/dt max from the control value. It counts as functional. The following applies: Canis lupus familiaris. The gist of the method: as §3
The species entered for assay [14] is Cavia porcellus. The assay is described as follows: The compound was tested in vitro for chronotropic activity in isolated right atria from guinea pig. It counts as functional. The gist of the method: as §4
The species named for assay [15] is Cavia porcellus. The assay is described as follows: The compound was tested in vitro for chronotropic activity expressed as the maximal increase in beat/min in isolated right atria from guinea pig.

In assay [1], `Cc1cc2[nH]c(-c3ccc(-n4ccnc4)cc3)nc2cc1-n1ccnc1.Cl.O` gave an ED25 of over 3 mg/kg. Also, the Contractility in assay [2] is over 3 mg/kg. Also, the EC50 result in assay [3] is on record as “Not Active”. Besides, the Ionotropic activity entry in [4] is “inactive”.
For the compound `c1cc(-c2nc3c[nH]c(-n4ccnc4)nc-3n2)ccn1`, in assay [5], the ED50 entry is “inactive”.
The compound `c1ccc(-c2nc3cc(-n4ccnc4)ccc3[nH]2)nc1` returned an ED25 in assay [6] of 3 mg/kg. This compound also showed an ED50 in [7] of over 3 mg/kg. The EC50 is over 50 µM in [8] and “Not Active” in assay [10]. This compound also showed an Ionotropic activity in assay [9] of 170 mg.
In the case of `c1ccc(Nc2ncccc2-c2nc3cc(-n4ccnc4)ccc3[nH]2)cc1`, in assay [11], the EC50 entry is given as “Not Active”. Further, in assay [12], the Ionotropic activity entry was “inactive”.
The compound `O=C1CCC(c2ccc(Nc3ccncc3)cc2)=NN1` [SENAZODAN] gave an ED25 in [1] of 0.1 mg/kg. Moreover, the results for the ED50 in assay [7] and in assay [13] were 0.009 mg/kg and 0.1 mg/kg, respectively. For the same compound, the results for the concentration giving a half-maximal response (EC50) in assay [8] and in assay [14] were 34 µM and 20 µM, respectively. This compound returned an Ionotropic activity in assay [9] of 410 mg. For the same compound, the Rate max in assay [15] worked out at 39 beats min-1.
Turning to `Cc1[nH]c(=O)c(C#N)cc1-c1ccncc1` [MILRINONE], the ED25 in [1] amounted to 1 mg/kg. The median effective dose (ED50) in [7] came out at 0.15 mg/kg; in assay [13] it was 2 mg/kg. Further, the concentration for a half-maximal effect (EC50) in [8] turned out to be 4.7 µM; in assay [14], 22 µM. In addition, the Ionotropic activity in [9] came out at 580 mg. The Rate max in assay [15] is 70 beats min-1.
Compound `COc1cc([S+](C)[O-])ccc1-c1nc2cccnc2[nH]1` (stereo not drawn) [SULMAZOLE] gave an ED25 in assay [1] of 5 mg/kg. Besides, the 50% effective dose (ED50) was determined as 1 mg/kg in assay [7] and 10 mg/kg in [13]. Besides, the EC50 was found to be 31 µM in assay [8] and 100 µM in assay [14]. Moreover, the Ionotropic activity in assay [9] stood at 600 mg. The same compound gave a Rate max in assay [15] of 88 beats min-1.
